Results taken from ChEMBL document CHEMBL1121416, “Synthesis of potential inhibitors of hypoxanthine-guanine phosphoribosyltransferase for testing as antiprotozoal agents. 1. 7-Substituted 6-oxopurines” (J Med Chem, 1980).

Experiments:
Plasmodium berghei = experiment: Activity against Plasmodium berghei in mice (Mus musculus); type: functional, organism-based
Procedure, shortened: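 Mice infected with P. berghei; survival time (life span) of treated mice was the read-out.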

[1] = target: T1, Hypoxanthine-guanine phosphoribosyltransferase (Homo sapiens) (UniProt P00492); experiment: Ability to inhibit hypoxanthine-guanine phosphoribosyltransferase in crude extracts of H.Ep.-2 cells.
T1 sequence (whole entry): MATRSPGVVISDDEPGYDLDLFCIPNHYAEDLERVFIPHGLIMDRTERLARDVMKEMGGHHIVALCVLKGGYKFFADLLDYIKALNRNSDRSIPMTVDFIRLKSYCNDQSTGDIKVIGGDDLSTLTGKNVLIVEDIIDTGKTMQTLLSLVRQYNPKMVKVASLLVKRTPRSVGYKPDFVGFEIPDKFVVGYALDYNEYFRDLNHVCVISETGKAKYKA
Further: test concentration or dose not given here.

| Activity [1] | Structure (SMILES) | Activity (Plasmodium berghei) |
| --- | --- | --- |
| No inhibition | Nc1nc(O)c2c(ncn2CC(O)CO)n1 (stereo not drawn) | Not significant |
| No inhibition | Nc1nc(O)c2c(ncn2CCNC(=O)c2ccc(Cl)cc2)n1 | Not significant |
| No inhibition | O=[N+]([O-])c1cccc(Cn2cnc3ncnc(O)c32)c1 | Not significant |
| No inhibition | Nc1nc(O)c2c(ncn2Cc2cccc(NC(=O)c3ccc(Cl)cc3)c2)n1 | Not significant |
| No inhibition | Nc1nc(O)c2c(ncn2CCCS(=O)(=O)O)n1 | Not significant |
| No inhibition | Nc1ccc(Cn2cnc3ncnc(O)c32)cc1 | Not significant |
| No inhibition | O=C(Nc1ccc(Cn2cnc3ncnc(O)c32)cc1)c1ccc(Cl)cc1 | Not significant |
| No inhibition | CCOC(=O)/C=C/Cn1cnc2nc(N)nc(O)c21 | Not significant |
| No inhibition | Nc1nc(O)c2c(ncn2CC(O)CCl)n1 (stereo not drawn) | Not significant |
| No inhibition | Nc1nc(O)c2c(ncn2CCNC(=O)CBr)n1 | Not significant |
| No inhibition | Nc1nc(O)c2c(ncn2Cc2ccc([N+](=O)[O-])cc2)n1 | Not significant |
| No inhibition | Oc1ncnc2ncn(CC(O)CCl)c12 (stereo not drawn) | Not significant |
| No inhibition | Nc1nc(O)c2c(ncn2CCO)n1 | Not significant |
| No inhibition | Nc1nc(O)c2c(n1)nc(Cl)n2CCCl | Not significant |
| No inhibition | [N-]=[N+]=NCC(O)Cn1cnc2nc(N)nc(O)c21 (stereo not drawn) | Not significant |
| No inhibition | Nc1nc(O)c2c(ncn2CC=O)n1 | Not significant |
| No inhibition | O=C(CBr)Nc1ccc(Cn2cnc3ncnc(O)c32)cc1 | Not significant |
| No inhibition | Nc1nc(O)c2c(ncn2CC(O)CN2C(=O)c3ccccc3C2=O)n1 (stereo not drawn) | Not significant |
| No inhibition | Nc1nc(O)c2c(ncn2CC(O)CNC(=O)CBr)n1 (stereo not drawn) | Not significant |

| Activity [1] | Structure (SMILES) | Activity (Plasmodium berghei) |
| --- | --- | --- |
| No inhibition | Nc1nc(O)c2c(ncn2CC(O)CNC(=O)c2ccc(Cl)cc2)n1 (stereo not drawn) | Not significant |
| No inhibition | CC(=O)OC[C@H]1O[C@@H](N2C=NC3C(=O)N=C(N)N=C32)[C@H](OC(C)=O)[C@@H]1OC(C)=O (stereo partly drawn) | Not significant |
| No inhibition | Nc1ccc(Cn2cnc3nc(N)nc(O)c32)cc1 | Not significant |
| No inhibition | Nc1cccc(Cn2cnc3nc(N)nc(O)c32)c1 | Not significant |
| No inhibition | CC(=O)OCC1OC([n+]2cn(CCO)c3c(O)nc(N)nc32)C(OC(C)=O)C1OC(C)=O (stereo not drawn) | Not significant |
| No inhibition | Nc1cccc(Cn2cnc3ncnc(O)c32)c1 | Not significant |
| No inhibition | OCC(O)Cn1cnc2ncnc(O)c21 (stereo not drawn) | Not significant |
| No inhibition | Nc1nc(O)c2c(ncn2CCCl)n1 | Not significant |
| No inhibition | Nc1nc(O)c2c(ncn2Cc2ccc(NC(=O)CBr)cc2)n1 | Not significant |
| No inhibition | OCCn1cnc2ncnc(O)c21 | Not significant |
| No inhibition | Nc1nc(O)c2c(n1)[n+](C1O[C@H](CO)[C@@H](O)[C@H]1O)cn2CCO (stereo partly drawn) | Not significant |
| No inhibition | Nc1nc(O)c2c(ncn2Cc2cccc([N+](=O)[O-])c2)n1 | Not significant |
| No inhibition | NCCn1cnc2nc(N)nc(O)c21 | Not significant |
| No inhibition | Nc1nc(O)c2c(ncn2Cc2ccc(NC(=O)c3ccc(Cl)cc3)cc2)n1 | Not significant |
| No inhibition | NCC(O)Cn1cnc2nc(N)nc(O)c21 (stereo not drawn) | Not significant |
| No inhibition | Nc1nc(O)c2c(ncn2Cc2cccc(NC(=O)CBr)c2)n1 | Not significant |
| No inhibition | O=[N+]([O-])c1ccc(Cn2cnc3ncnc(O)c32)cc1 | Not significant |
| No inhibition | Nc1nc2c(ncn2[C@@H]2O[C@H](CO)[C@@H](O)[C@H]2O)c(=O)[nH]1 | Not significant |
| No inhibition | O=C1c2ccccc2C(=O)N1CC(O)Cn1cnc2ncnc(O)c21 (stereo not drawn) | Not significant |

| Structure (SMILES) | Activity [1] | Activity (Plasmodium berghei) |
| --- | --- | --- |
| [N-]=[N+]=NCCn1cnc2nc(N)nc(O)c21 | No inhibition | Not significant |
| Nc1nc(O)c2c(ncn2Cc2ccc(NC(=O)c3cccc(S(=O)(=O)F)c3)cc2)n1 | No inhibition | Not significant |
| Nc1nc(O)c2c(ncn2CCNC(=O)c2ccc(S(=O)(=O)F)cc2)n1 | No inhibition | Not significant |
| Nc1nc(O)c2c(ncn2Cc2cccc(NC(=O)c3cccc(S(=O)(=O)F)c3)c2)n1 | No inhibition | Not significant |
| O=C(Nc1ccc(Cn2cnc3ncnc(O)c32)cc1)c1ccc(S(=O)(=O)F)cc1 | No inhibition | Not significant |
| Nc1nc(O)c2c(ncn2Cc2cccc(NC(=O)c3ccc(S(=O)(=O)F)cc3)c2)n1 | No inhibition | Not significant |
| Nc1nc(O)c2c(ncn2CC(O)CNC(=O)c2cccc(S(=O)(=O)F)c2)n1 (stereo not drawn) | No inhibition | Not significant |
| Nc1nc(O)c2c(ncn2CCNC(=O)c2cccc(S(=O)(=O)F)c2)n1 | No inhibition | Not significant |
| Nc1nc(O)c2c(ncn2Cc2ccc(NC(=O)c3ccc(S(=O)(=O)F)cc3)cc2)n1 | No inhibition | Not significant |
| Nc1nc(O)c2c(ncn2CC(O)CNC(=O)c2ccc(S(=O)(=O)F)cc2)n1 (stereo not drawn) | No inhibition | Not significant |
| O=C(Nc1ccc(Cn2cnc3ncnc(O)c32)cc1)c1cccc(S(=O)(=O)F)c1 | No inhibition | Not significant |
